{"source": "ChEMBL document CHEMBL4190287", "about": "“Identification of Antiangiogenic Potential and Cellular Mechanisms of Napyradiomycin A1 Isolated from the Marine-Derived Streptomyces sp. YP127” (J Nat Prod, 2017)", "key": {"HUVEC [1]": {"system": "HUVEC", "test": "Antiproliferative activity against HUVEC after 72 hrs by Celltiter-Glo luminescent cell viability assay", "type": "functional", "settings": "Homo sapiens", "summary_of_the_method": "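HUVECs seeded 2.5 × 10^3 per well, treated with compound at different concentrations; confluency imaged every 6 h over 72 h. At 72 h viable cells measured by CellTiter-Glo luminescence; GI50 calculated.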"}, "HUVEC [2]": {"system": "HUVEC", "test": "Antiinvasive activity in HUVEC assessed as inhibition of VEGF-induced cell invasion at 20 uM measured every 3 hrs for 24 hrs relative to control", "type": "functional, Homo sapiens", "parameters": "scale not given: the % may be the effect or the level left", "summary_of_the_method": "(§1)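 Wound made in HUVEC monolayer (1 × 10^5 cells/well, grown overnight) with pin wounding device, washed with PBS; growth-factor-reduced basement membrane matrix overlaid on wound, compound-containing medium added. Tip cells at invasive front counted after 24 and 48 h of treatment versus control, live-cell imaging.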"}, "HUVEC [3]": {"system": "HUVEC", "test": "Antiproliferative activity against HUVEC assessed as inhibition of Ki67 expression at 20 uM after 24 hrs by immunofluorescent microscopic analysis", "type": "functional, cell-based", "settings": "Homo sapiens", "summary_of_the_method": "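HUVECs seeded 4 × 10^4 per well on gelatin, treated 24 h; fixed 4% paraformaldehyde 10 min, permeabilized 0.1% Triton X-100 10 min, blocked 10% normal horse serum 1 h RT, anti-Ki-67 1 h, Cy3 secondary, DAPI nuclear stain; fluorescence microscopy.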"}, "HUVEC [4]": {"system": "HUVEC", "test": "Antiangiogenic activity in HUVEC assessed as inhibition of VEGF-induced tube formation after 24 hrs by calcein-AM dye based fluorescence assay", "type": "functional, cell-based", "settings": "Homo sapiens", "summary_of_the_method": "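HUVECs (passage 6–8) seeded at 6 × 10^4 cells on growth-factor-reduced Matrigel, incubated 24 h with compound at various concentrations plus 10 ng/mL recombinant human VEGF; stained 2 μg/mL Calcein AM 20 min, 37 °C, imaged. Tubes with three branch points counted; three independent experiments, mean tube numbers; IC50 from concentration–response.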"}, "HUVEC [5]": {"system": "HUVEC", "test": "Antiinvasive activity in HUVEC assessed as inhibition of VEGF-induced cell invasion at 20 uM measured every 3 hrs for 48 hrs relative to control", "type": "functional, Homo sapiens", "parameters": "scale not given: the % may be the effect or the level left", "summary_of_the_method": "as §1"}, "HUVEC [6]": {"system": "HUVEC", "test": "Antimigratory activity against VEGF-stimulated HUVEC at 20 uM after 24 hrs by scratch wound-healing assay", "type": "functional, cell-based", "settings": "Homo sapiens", "summary_of_the_method": "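HUVECs plated at 1 × 10^5 cells/well, grown overnight, wounded with pin device, washed twice with PBS; medium with 10 ng/mL VEGF plus compound or DMSO added. Live-cell images every 3 h for 24 h; wound confluence (cell density in wound area, %) computed by imaging algorithm.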"}, "HUVEC [7]": {"system": "HUVEC", "test": "Cytotoxicity against HUVEC assessed as cell death at 20 uM after 24 hrs by YOYO-1 Iodide staining based fluorescence assay", "settings": "human"}, "HUVEC [8]": {"system": "HUVEC", "test": "Downregulation of VE-cadherin mRNA level in HUVEC at 20 uM after 48 hrs by qRT-PCR method relative to control", "type": "functional, Homo sapiens"}, "[9]": {"test": "Antiproliferative activity against human BJ6 cells at 0.2 to 20 uM after 72 hrs by IncuCyte live imaging"}, "HUVEC [10]": {"system": "HUVEC", "test": "Downregulation of VE-cadherin expression in HUVEC at 20 uM by Western blot method", "type": "functional, cell-based", "settings": "Homo sapiens, TDE = time-dependent effect", "summary_of_the_method": "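HUVEC lysates in RIPA buffer with protease inhibitors, separated on 4–12% SDS gradient gel, transferred to PVDF, probed with anti-VE-cadherin and anti-GAPDH, HRP secondary, ECL detection.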"}, "HUVEC [11]": {"system": "HUVEC", "test": "Induction of cellular permeability in HUVEC at 20 uM by Transwell assay", "type": "functional, cell-based", "settings": "Homo sapiens, TDE = time-dependent effect", "summary_of_the_method": "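HUVECs (5 × 10^5 cells/well) grown 48 h on gelatin-coated Transwell inserts, then exposed to compound a further 48 h; 1 mg/mL FITC-dextran added to upper chamber and fluorescence transferred to lower chamber read on plate reader.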"}, "HUVEC [12]": {"system": "HUVEC", "test": "Downregulation of PECAM1 expression in HUVEC at 20 uM after 24 to 48 hrs by Western blot method", "type": "functional, cell-based", "settings": "Homo sapiens"}, "HUVEC [13]": {"system": "HUVEC", "test": "Downregulation of PECAM1 mRNA level in HUVEC at 20 uM after 24 hrs by qRT-PCR method relative to control", "type": "functional, Homo sapiens"}, "HUVEC [14]": {"system": "HUVEC", "test": "Downregulation of PECAM1 mRNA level in HUVEC at 20 uM after 48 hrs by qRT-PCR method relative to control", "type": "functional, Homo sapiens"}, "HUVEC [15]": {"system": "HUVEC", "test": "Downregulation of VE-cadherin mRNA level in HUVEC at 20 uM after 24 hrs by qRT-PCR method relative to control", "type": "functional, Homo sapiens", "summary_of_the_method": "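Total RNA from compound- or DMSO-treated HUVECs (24 h) extracted, cDNA made, VE-cadherin mRNA quantified by real-time PCR relative to control.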"}}, "note": "Active and inactive are the calls of the source. No cut-off for these calls is given here."}
{"compound": "CC(C)=CCC/C(C)=C/C[C@@]12OC(C)(C)[C@H](Cl)C[C@]1(Cl)C(=O)c1c(O)cc(O)cc1C2=O", "values": [{"measurement": "GI50", "setting": "HUVEC [1]", "value": 27.6, "unit": "µM"}, {"measurement": "Activity", "setting": "HUVEC [2]", "value": 43, "unit": "%"}, {"measurement": "inhibition", "setting": "HUVEC [3]", "value": "Active"}, {"measurement": "IC50", "setting": "HUVEC [4]", "value": 10, "unit": "µM"}, {"measurement": "Activity", "setting": "HUVEC [5]", "value": 52, "unit": "%"}, {"measurement": "Activity", "setting": "HUVEC [6]", "value": "Active"}, {"measurement": "Activity", "setting": "HUVEC [7]", "value": "Non-Toxic"}, {"measurement": "Activity", "setting": "HUVEC [8]", "value": 94, "unit": "%"}, {"measurement": "Activity", "setting": "[9]", "value": "Non-Toxic"}, {"measurement": "Activity", "setting": "HUVEC [10]", "value": "Tde"}, {"measurement": "Activity", "setting": "HUVEC [11]", "value": "Tde"}, {"measurement": "Activity", "setting": "HUVEC [12]", "value": "inactive"}, {"measurement": "Activity", "setting": "HUVEC [13]", "value": 53, "unit": "%"}, {"measurement": "Activity", "setting": "HUVEC [14]", "value": 70, "unit": "%"}, {"measurement": "Activity", "setting": "HUVEC [15]", "value": 76, "unit": "%"}]}
